Here are results for 27 compounds from ChEMBL document CHEMBL2331480, “Novel naphthoquinone derivatives: synthesis and activity against human African trypanosomiasis” (Bioorg Med Chem Lett, 2013).

The structures appear in SMILES notation. A value given as a limit tells only on which side of the number the result lay.

One experiment deals with L6. In words: Cytotoxicity against rat L6 cells after 72 hrs by SRB assay. The experiment is classed as cell-based. The following applies: L6, 72 h. The procedure, abridged:
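L-6 rat skeletal myoblasts seeded at 2 × 10^3 cells/100 µL in DMEM with 10% heat-inactivated FBS onto threefold serially diluted compounds, with solvent blanks; 72 h at 37 °C, 5% CO2. Cells fixed with TCA (10% final, 4 °C, 1 h), stained 45 min with 0.4% SRB in 1% acetic acid, dye solubilized in 10 mM Tris base pH 10.5.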

In experiment [1] the test system is Trypanosoma brucei rhodesiense. Description: Antitrypanosomal activity against Trypanosoma brucei rhodesiense after 48 hrs by CellTiter-Glo assay. The class given is functional, organism-based. The procedure, abridged: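 T. b. rhodesiense bloodstream forms isolated from infected blood (citrate-glucose anticoagulant, diluted in HMI-9, low-speed spin), grown at 37 °C, 5% CO2 in HMI-9 with 10% heat-inactivated FBS and 10% Serum Plus. Compounds in DMSO pin-transferred onto diluted culture; 48 h at 37 °C; CellTiter-Glo read […] as percent of control; IC50 calculated.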
Background: Cellular ATP, detected with luciferase, serves as a proxy for viable cell number.

What is called IC50 is the point on the concentration scale where inhibition reaches its midpoint. The low end stands for inhibition by little substance, the high end for a need for much substance.

As to `Cc1ccc(NC2=C(Cl)C(=O)c3ccccc3C2=O)cc1`, the IC50 is more than 450 µM in the experiment with L6 and 20 µM in experiment [1].

For the compound `O=C1C(Cl)=C(Nc2ccccc2)C(=O)c2ccccc21`, the results for the IC50 (in the experiment with L6; in experiment [1]) were 417 µM and 0.17 µM, respectively.

Consider `Cc1ccccc1NC1=C(Cl)C(=O)c2ccccc2C1=O`, for which the IC50 with L6 was more than 450 µM; in experiment [1], 18 µM.

In the case of `Cc1cccc(NC2=C(Cl)C(=O)c3cccc([N+](=O)[O-])c3C2=O)c1`, the IC50 in the experiment with L6 stood at 214 µM; in experiment [1], 10 µM.

As for `Cc1cccc(NC2=C(Cl)C(=O)c3c(cccc3[N+](=O)[O-])C2=O)c1`, the figures for the IC50 (with L6; in experiment [1]) were 223 µM and 11 µM, respectively.

On to `O=C1C(Nc2ccccc2C(F)(F)F)=C(Nc2ccccc2C(F)(F)F)C(=O)c2ccccc21`, for which the IC50 in the experiment on L6 worked out at 292 µM; in experiment [1], 0.45 µM.

Consider `O=C1C(Cl)=C(Nc2ccccc2C(F)(F)F)C(=O)c2ccccc21`, for which the IC50 in the experiment on L6 worked out at 307 µM; in experiment [1] it was 0.15 µM.

On to `O=C1C(Nc2ccccc2C(F)(F)F)=C(Nc2ccccc2C(F)(F)F)C(=O)c2c1cccc2[N+](=O)[O-]`, for which the values for the IC50 (with L6; in experiment [1]) were 88 µM and 0.09 µM, respectively.

With `O=C1C(Cl)=C(Nc2ccccc2C(F)(F)F)C(=O)c2c1cccc2[N+](=O)[O-]`, the IC50 in the experiment on L6 came to 75 µM; in experiment [1], 0.07 µM.

On to `O=C1C(Nc2ccccc2C(F)(F)F)=C(Cl)C(=O)c2c1cccc2[N+](=O)[O-]`, for which the IC50 turned out to be 95 µM in the experiment on L6 and 0.05 µM in experiment [1].

On to `O=C1C(Nc2ccc(C(F)(F)F)cc2)=C(Nc2ccc(C(F)(F)F)cc2)C(=O)c2ccccc21`, for which the IC50 was 276 µM in the experiment with L6 and 2 µM in experiment [1].

Take `O=C1C(Cl)=C(Nc2ccc(C(F)(F)F)cc2)C(=O)c2ccccc21`: the IC50 in the experiment with L6 was 292 µM; in experiment [1], 0.8 µM.

As for `O=C1C(Nc2ccc(C(F)(F)F)cc2)=C(Nc2ccc(C(F)(F)F)cc2)C(=O)c2c1cccc2[N+](=O)[O-]`, the IC50 in the experiment on L6 turned out to be 97 µM; in experiment [1] it was 4 µM.

In the case of `O=C1C(Cl)=C(Nc2ccc(C(F)(F)F)cc2)C(=O)c2c1cccc2[N+](=O)[O-]`, the figures for the IC50 (with L6; in experiment [1]) were 121 µM and 2 µM, respectively.

Take `O=C1C(Nc2ccc(C(F)(F)F)cc2)=C(Cl)C(=O)c2c1cccc2[N+](=O)[O-]`: the figures for the IC50 (in the experiment with L6; in experiment [1]) were 115 µM and 0.8 µM, respectively.

As for `O=C1C(Nc2ccccc2)=C(Nc2ccccc2)C(=O)c2ccccc21`, the IC50 with L6 stood at 378 µM; in experiment [1] it was 0.67 µM.

As for `Cc1ccccc1NC1=C(Nc2ccccc2C)C(=O)c2ccccc2C1=O`, the IC50 in the experiment with L6 is more than 450 µM; in experiment [1], 20 µM.

With `Cc1ccc(NC2=C(Nc3ccc(C)cc3)C(=O)c3ccccc3C2=O)cc1`, the concentration for half-maximal inhibition (IC50) with L6 was more than 450 µM; in experiment [1], 24 µM.

For `Cc1cccc(NC2=C(Nc3cccc(C)c3)C(=O)c3ccccc3C2=O)c1`, the figures for the IC50 (with L6; in experiment [1]) were more than 450 µM and 21 µM, respectively.

On to `Cc1cccc(NC2=C(Cl)C(=O)c3ccccc3C2=O)c1`, for which the IC50 in the experiment on L6 was more than 450 µM; in experiment [1] it was 18 µM.

Take `Cc1ccccc1NC1=C(Nc2ccccc2C)C(=O)c2c(cccc2[N+](=O)[O-])C1=O`: the IC50 was determined as 186 µM in the experiment with L6 and 7 µM in experiment [1].

Regarding `Cc1ccccc1NC1=C(Cl)C(=O)c2cccc([N+](=O)[O-])c2C1=O`, the IC50 in the experiment on L6 came to 195 µM; in experiment [1] it was 4 µM.

On to `Cc1ccccc1NC1=C(Cl)C(=O)c2c(cccc2[N+](=O)[O-])C1=O`, for which the IC50 in the experiment on L6 was found to be 210 µM; in experiment [1] it was 3 µM.

As for `Cc1ccc(NC2=C(Nc3ccc(C)cc3)C(=O)c3c(cccc3[N+](=O)[O-])C2=O)cc1`, the IC50 was found to be 172 µM with L6 and 12 µM in experiment [1].

Turning to `Cc1ccc(NC2=C(Cl)C(=O)c3cccc([N+](=O)[O-])c3C2=O)cc1`, the IC50 in the experiment with L6 worked out at 186 µM; in experiment [1] it was 8 µM.

On to `Cc1ccc(NC2=C(Cl)C(=O)c3c(cccc3[N+](=O)[O-])C2=O)cc1`, for which the IC50 in the experiment with L6 was 169 µM; in experiment [1], 6 µM.

On to `Cc1cccc(NC2=C(Nc3cccc(C)c3)C(=O)c3c(cccc3[N+](=O)[O-])C2=O)c1`, for which the IC50 with L6 was found to be 195 µM; in experiment [1], 15 µM.
